Calls of active or inactive are those of the source. The rule behind the calls is not given here.
How the values were obtained:
[1] = molecular target: Nuclear factor NF-kappa-B complex (Homo sapiens) (UniProt Q00653+P19838+Q04206); assay: Inhibition of NF-kappaB in human HepG2 cells assessed as inhibition of TNF-alpha-induced luciferase reporter gene expression at 10 uM preincubated for 1 hr followed by TNF-alpha stimulation measured after 4 hrs relative to control; type: cell-based
Outline: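 HepG2 cells stably carrying an NF-κB-luciferase reporter, grown in DMEM with 10% FBS and penicillin/streptomycin at 37 °C, 5% CO2. Seeded overnight at 5 × 10^4 cells/well (24-well), preincubated 1 h with compound at 10 μM, then stimulated with TNFα (10 ng/mL) for 4 h. Luciferase activity read in cell lysates; mean ± SEM, n = 3.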

[2] = system: HepG2; assay: Cytotoxicity against human HepG2 cells at 10 uM; type: cell-based; settings: hepg2, 10 µM

Chain of Nuclear factor NF-kappa-B complex (Homo sapiens) (P19838 whole entry, looked up): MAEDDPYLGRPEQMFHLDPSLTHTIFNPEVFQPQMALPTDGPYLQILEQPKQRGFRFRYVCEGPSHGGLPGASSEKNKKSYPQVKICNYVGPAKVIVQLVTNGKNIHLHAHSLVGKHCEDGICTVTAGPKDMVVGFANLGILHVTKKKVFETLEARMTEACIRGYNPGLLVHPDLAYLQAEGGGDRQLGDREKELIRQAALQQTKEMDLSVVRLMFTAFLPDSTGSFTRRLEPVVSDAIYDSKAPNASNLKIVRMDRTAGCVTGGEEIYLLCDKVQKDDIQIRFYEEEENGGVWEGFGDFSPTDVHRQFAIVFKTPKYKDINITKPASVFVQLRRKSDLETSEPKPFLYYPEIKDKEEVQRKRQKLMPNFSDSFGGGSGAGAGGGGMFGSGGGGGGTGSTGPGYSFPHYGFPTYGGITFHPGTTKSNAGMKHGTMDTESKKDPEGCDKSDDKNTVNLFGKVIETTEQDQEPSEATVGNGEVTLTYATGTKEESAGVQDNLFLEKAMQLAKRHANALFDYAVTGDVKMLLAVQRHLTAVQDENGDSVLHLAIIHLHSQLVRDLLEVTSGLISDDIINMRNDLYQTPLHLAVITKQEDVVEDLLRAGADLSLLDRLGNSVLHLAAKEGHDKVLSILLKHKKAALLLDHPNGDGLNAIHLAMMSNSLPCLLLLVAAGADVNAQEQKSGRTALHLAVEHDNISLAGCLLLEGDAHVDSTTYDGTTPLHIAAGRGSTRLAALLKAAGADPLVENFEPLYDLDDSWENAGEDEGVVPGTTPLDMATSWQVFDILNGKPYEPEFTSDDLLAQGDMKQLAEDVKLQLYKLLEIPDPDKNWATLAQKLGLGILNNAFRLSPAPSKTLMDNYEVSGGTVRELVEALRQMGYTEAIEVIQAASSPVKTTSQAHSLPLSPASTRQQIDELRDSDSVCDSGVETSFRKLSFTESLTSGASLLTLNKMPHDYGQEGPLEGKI
Chain of Nuclear factor NF-kappa-B complex (Homo sapiens) (Q00653 whole entry, looked up): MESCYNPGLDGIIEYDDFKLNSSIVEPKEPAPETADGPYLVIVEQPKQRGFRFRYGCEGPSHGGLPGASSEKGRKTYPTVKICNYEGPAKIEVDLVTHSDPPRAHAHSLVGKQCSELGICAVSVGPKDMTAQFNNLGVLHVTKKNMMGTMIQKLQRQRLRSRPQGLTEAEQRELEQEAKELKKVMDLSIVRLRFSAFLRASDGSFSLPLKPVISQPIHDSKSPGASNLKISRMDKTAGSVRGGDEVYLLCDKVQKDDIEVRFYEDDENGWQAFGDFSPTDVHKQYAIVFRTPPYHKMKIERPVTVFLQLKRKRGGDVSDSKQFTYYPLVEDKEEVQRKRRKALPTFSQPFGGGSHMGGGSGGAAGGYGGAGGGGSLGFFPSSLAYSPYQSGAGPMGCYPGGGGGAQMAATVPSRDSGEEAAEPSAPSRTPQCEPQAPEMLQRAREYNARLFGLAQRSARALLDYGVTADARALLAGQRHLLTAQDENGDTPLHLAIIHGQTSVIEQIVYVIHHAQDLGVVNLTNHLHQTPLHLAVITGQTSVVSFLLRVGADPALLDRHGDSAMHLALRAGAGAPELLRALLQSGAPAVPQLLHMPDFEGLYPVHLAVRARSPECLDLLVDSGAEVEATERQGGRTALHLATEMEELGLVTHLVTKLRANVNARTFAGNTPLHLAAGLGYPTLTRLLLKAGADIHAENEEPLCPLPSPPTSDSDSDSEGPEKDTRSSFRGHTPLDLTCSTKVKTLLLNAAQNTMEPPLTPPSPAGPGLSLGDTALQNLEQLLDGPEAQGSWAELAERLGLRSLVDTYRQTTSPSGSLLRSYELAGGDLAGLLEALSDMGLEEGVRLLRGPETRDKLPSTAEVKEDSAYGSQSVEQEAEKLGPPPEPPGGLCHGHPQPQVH
Chain of Nuclear factor NF-kappa-B complex (Homo sapiens) (Q04206 whole entry, looked up): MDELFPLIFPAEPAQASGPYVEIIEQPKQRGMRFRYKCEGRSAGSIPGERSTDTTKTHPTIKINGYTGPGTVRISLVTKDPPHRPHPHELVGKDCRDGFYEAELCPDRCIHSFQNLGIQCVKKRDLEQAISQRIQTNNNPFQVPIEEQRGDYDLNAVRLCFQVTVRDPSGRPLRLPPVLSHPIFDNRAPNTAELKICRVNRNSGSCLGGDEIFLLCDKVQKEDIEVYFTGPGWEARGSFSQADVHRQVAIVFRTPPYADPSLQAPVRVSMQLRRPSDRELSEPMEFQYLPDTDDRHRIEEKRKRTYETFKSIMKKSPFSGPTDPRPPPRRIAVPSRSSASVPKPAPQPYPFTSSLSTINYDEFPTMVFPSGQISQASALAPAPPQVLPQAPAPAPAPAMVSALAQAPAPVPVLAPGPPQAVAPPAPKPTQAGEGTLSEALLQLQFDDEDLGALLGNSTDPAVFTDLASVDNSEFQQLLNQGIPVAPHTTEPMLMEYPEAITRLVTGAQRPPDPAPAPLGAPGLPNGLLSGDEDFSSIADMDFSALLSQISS

SMILES	inhibition [1]	Activity [2]
C=C1[C@@H]([C@@]2(C)C=CC(=O)OC(C)(C)[C@@H]2CC(=O)OC)[C@@H](OC(C)=O)[C@H](OC(=O)C(C)CC)[C@@]2(C)[C@H](C3=CCNC3=O)C[C@H]3O[C@]132 (stereo not given in full)	inactive	Non-toxic
C=C1[C@@H]([C@@]2(C)C=CC(=O)OC(C)(C)[C@@H]2CC(=O)OC)[C@@H](OC(C)=O)[C@H](OC(=O)C(C)CC)[C@@]2(C)[C@H](C3=CC(=O)NC3)C[C@H]3O[C@]132 (stereo not given in full)	64%	Non-toxic

More lines, main results first:

inhibition [1]	SMILES	Activity [2]
inactive	C=C1[C@@H]([C@@]2(C)C=CC(=O)OC(C)(C)[C@@H]2CC(=O)OC)[C@@H](OC(C)=O)[C@H](OC(=O)c2ccccc2)[C@@]2(C)[C@H](C3=CC(=O)NC3)C[C@H]3O[C@]132 (relative stereo)	Non-toxic
inactive	C=C1[C@@H]([C@@]2(C)C=CC(=O)OC(C)(C)[C@@H]2CC(=O)OC)[C@@H](OC(C)=O)[C@H](OC(=O)c2ccccc2)[C@@]2(C)[C@H](C3=CCN(C)C3=O)C[C@H]3O[C@]132	Non-toxic
inactive	C=C1[C@@H]([C@@]2(C)C=CC(=O)OC(C)(C)[C@@H]2CC(=O)OC)[C@@H](OC(C)=O)[C@H](OC(=O)c2ccccc2)[C@@]2(C)[C@H](C3=CCNC3=O)C[C@H]3O[C@]132 (relative stereo)	Non-toxic

From ChEMBL document CHEMBL3232886, “C-17 lactam-bearing limonoids from the twigs and leaves of Amoora tsangii” (J Nat Prod, 2014)
